Laboratory results reported in ChEMBL document CHEMBL3352349, “Synthesis and biological evaluation of new nitrogen-containing diselenides” (Eur J Med Chem, 2014).
The source made the active and inactive calls. The rule behind the calls is not given here.

Key:
[1] = Antioxidant activity assessed as glutathione peroxidase-like activity by UV spectrophotometry relative to (PhSe)2; type: physicochemical
Method in brief: (§1)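 Tomoda-type thiol peroxidase model run in methanol, or ethanol where needed for solubility, at 25 (±3) °C. Catalyst at 0.1 mM final and PhSH at 2 mM final were mixed. After about 120 s, H₂O₂ was added to 5 mM final. PhSSPh formation was followed at 305 nm, with runs repeated more than three times. T₅₀ is the time to halve the thiol after H₂O₂ addition. Ebselen and (PhSe)₂ were each set to 1.0.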

[2] = Antioxidant activity assessed as glutathione peroxidase-like activity assessed as time required to reduce the thiol concentration by 50% after addition of H2O2 by UV spectrophotometry; type: physicochemical; method in brief: as §1
[3] = tested on: Brain; assay: Antioxidant activity in rat brain homogenate assessed as inhibition of Fe(II)-induced TBARS formation after 60 mins by spectrophotometry; type: functional, tissue-based
[4] = Antioxidant activity assessed as glutathione peroxidase-like activity by UV spectrophotometry relative to ebselen; type: physicochemical; method in brief: as §1
[5] = target: T1, Thioredoxin reductase 1, cytoplasmic (Rattus norvegicus) (UniProt O89049); assay: Activity of partially purified rat Thioredoxin reductase assessed as NADPH oxidation after 10 mins by spectrophotometry
T1 sequence (whole entry): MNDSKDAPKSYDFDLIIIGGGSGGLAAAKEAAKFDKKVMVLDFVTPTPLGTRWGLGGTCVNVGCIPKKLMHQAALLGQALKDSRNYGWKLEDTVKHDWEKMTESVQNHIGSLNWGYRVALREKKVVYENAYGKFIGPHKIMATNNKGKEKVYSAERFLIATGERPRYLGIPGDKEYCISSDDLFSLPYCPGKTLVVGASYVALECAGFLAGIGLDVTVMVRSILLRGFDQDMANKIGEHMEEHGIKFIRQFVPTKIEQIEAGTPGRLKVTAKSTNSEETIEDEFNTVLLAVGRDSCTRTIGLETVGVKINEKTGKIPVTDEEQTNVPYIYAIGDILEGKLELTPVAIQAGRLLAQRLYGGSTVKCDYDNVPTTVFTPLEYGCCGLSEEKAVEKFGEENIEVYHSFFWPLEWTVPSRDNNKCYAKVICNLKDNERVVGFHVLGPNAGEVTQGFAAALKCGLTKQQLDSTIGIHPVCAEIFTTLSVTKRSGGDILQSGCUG
Method in brief: (§2)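 Enzyme: partially purified TrxR from rat liver. NADPH consumption read at 340 nm over 10 min, with or without the organoselenium compound. Activity is given as nmol NADPH/min/mg. Efficiency is expressed relative to ebselen. In the reference reaction, NADPH oxidation was checked for sensitivity to […] AuCl₃. Details are in the cited reference.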

[6] = target: T1, Thioredoxin reductase 1, cytoplasmic (Rattus norvegicus); assay: Activity of partially purified rat Thioredoxin reductase assessed as NADPH oxidation after 10 mins by spectrophotometry relative to ebselen; method in brief: as §2
[7] = target: T1, Thioredoxin reductase 1, cytoplasmic (Rattus norvegicus); assay: Activity of partially purified rat Thioredoxin reductase assessed as 5 umol/L AuCl3-mediated inhibition of NADPH oxidation by spectrophotometry
Method in brief: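 Partially purified rat liver TrxR was used. NADPH consumption was followed at 340 nm for 10 min in the absence or presence of an organoselenium catalyst. AuCl3 was added to the reaction containing the reference selenium catalyst. Activity was expressed as nmol NADPH/min/mg.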

| SMILES | Ratio [1] | Time [2] [min] | inhibition [3] | Ratio [4] | Activity [5] [nmol/min/mg] | Ratio [6] | inhibition [7] [%] |
| --- | --- | --- | --- | --- | --- | --- | --- |
| CC(Cc1ccccc1)NC(=O)c1ccccc1[Se][Se]c1ccccc1C(=O)NC(C)Cc1ccccc1 (centres undefined) | 3.26 | 16.87 | Active | 9.14 | 0 | – | – |
| CC(Cc1ccccc1)NC(=O)CC[Se][Se]CCC(=O)NC(C)Cc1ccccc1 (centres undefined) | – | 76 | Active | 2.03 | 13.7 | 4 | – |
| O=C(C[Se][Se]CC(=O)NCCc1ccccc1)NCCc1ccccc1 | 1.23 | 44.9 | Active | 3.43 | 19.1 | 5.6 | – |
| CC(Cc1ccccc1)NC(=O)C[Se][Se]CC(=O)NC(C)Cc1ccccc1 (centres undefined) | – | 299.63 | Active | – | 0 | – | – |
| O=c1c2ccccc2[se]n1-c1ccccc1 [EBSELEN] | – | 154.26 | – | – | 3.4 | – | > 95 |
| O=C(CC[Se][Se]CCC(=O)NCCc1ccccc1)NCCc1ccccc1 | – | 81.43 | Active | 1.89 | 16.1 | 4.7 | – |
| c1ccc([Se][Se]c2ccccc2)cc1 | – | 55.04 | – | 2.8 | – | – | – |
| O=C(NCCc1ccccc1)c1ccccc1[Se][Se]c1ccccc1C(=O)NCCc1ccccc1 | 1.85 | 29.73 | Active | 5.2 | 0 | – | – |
